The values below come from ChEMBL document CHEMBL1145456, “Antitumor agents 253. Design, synthesis, and antitumor evaluation of novel 9-substituted phenanthrene-based tylophorine derivatives as potential anticancer agents” (J Med Chem, 2007).

In general, IC50 refers to the midpoint of a concentration-inhibition curve.

The source made the active and inactive calls. The rule behind the calls is not given here.

The test system of experiment [1] is A549. The experiment can be described thus: Cytotoxicity against human A549 cells by SRB microtiter plate assay. It is filed as functional, cell-based. In a few lines:
(§1)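 Cells were cultured at 37 °C, 5% CO₂, in RPMI-1640 with 25 mM HEPES, 2% bicarbonate, 10% FBS and kanamycin. Compounds were added from DMSO stocks, final DMSO ≤1% (v/v). IC₅₀ was interpolated from dose-response data. Each test was run in triplicate in independent experiments.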

Another experiment deals with DU-145. In words: Cytotoxicity against human DU145 cells by SRB microtiter plate assay. Format: functional, cell-based. The method, boiled down: as §1
A short description of experiment [2]: Cytotoxicity against multidrug resistant human KB-Vin cells by SRB microtiter plate assay. It is filed as functional, cell-based. The method, boiled down:
as §1

The next experiment relates to ZR-75-1. In words: Cytotoxicity against human ZR751cells by SRB microtiter plate assay. Format: functional, cell-based. In a few lines:
as §1

Another experiment concerns KB. The experiment can be described thus: Cytotoxicity against human KB cells by SRB microtiter plate assay. Format: functional, cell-based. In a few lines:
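KB cells grown at 37 °C, 5% CO₂, humidified, in RPMI-1640 with 25 mM HEPES, 2% (w/v) sodium bicarbonate, 10% FBS and 100 µg/mL kanamycin. Compounds were added from DMSO stocks, with final DMSO at or below 1% (v/v). IC₅₀ was interpolated from dose-response data. Each test was run in triplicate, and independent tests were repeated.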

For experiment [3], the system named is A549. In words: Antitumor activity against human A549 xenografted SCID mouse model at 10 mg/kg, ip after 5 days. It is filed as functional, organism-based. Also noted: dose 10 mg/kg. The method, boiled down:
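Male SCID mice were inoculated s.c. on the dorsal side with 1.5 × 10⁷ A549 cells. Day 1 was when tumors reached ≥5 mm; groups of six. Dosing ip at 10 mL/kg every 4 days for six doses. Tumor size and body weight recorded every 4 days. Tumor weight = length × width² × 0.5. T/C = (Tn−T1)/(Cn−C1) × 100% against vehicle.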
A general note: Xenograft models place foreign cells or tissue in a host animal.

In the experiment on A549 [1] (Homo sapiens, A549), `COc1ccc2c(CNCCCCCCCCCCC(=O)O)cc3cc4c(cc3c2c1)OCO4` yielded an IC50 of 3.2 µM.

In the experiment on A549 [1] (Homo sapiens, A549), `COc1ccc2c(CNCCCCCO)cc3cc4c(cc3c2c1)OCO4` had an IC50 of 0.27 µM.

On to `COc1ccc2c(CN3CCC[C@@H]3C(=O)O)cc3cc4c(cc3c2c1)OCO4`, for which, in the experiment with A549 [1] (Homo sapiens, A549), the IC50 stood at 5.2 µM.

In the case of `COc1ccc2c(CN3CCC(C(=O)O)CC3)cc3cc4c(cc3c2c1)OCO4`, the IC50 turned out to be 0.31 µM in the experiment with DU-145 (Homo sapiens, DU-145); 0.38 µM in experiment [2] (Homo sapiens, KBVIN); 0.25 µM in the experiment with ZR-75-1 (Homo sapiens, ZR-75-1); 0.15 µM in the experiment with KB (Homo sapiens, KB); 0.23 µM with A549 [1] (Homo sapiens, A549).

`CC[C@]1(O)C[C@H]2CN(CCc3c([nH]c4ccccc34)[C@@](C(=O)OC)(c3cc4c(cc3OC)N(C=O)[C@H]3[C@@](O)(C(=O)OC)[C@H](OC(C)=O)[C@]5(CC)C=CCN6CC[C@]43[C@@H]65)C2)C1` [VINCRISTINE]: the IC50 was found to be 0.085 µM in the experiment on DU-145 (Homo sapiens, DU-145); 5.3 µM in experiment [2] (Homo sapiens, KBVIN); 0.04 µM in the experiment with ZR-75-1 (Homo sapiens, ZR-75-1); 0.006 µM in the experiment on KB (Homo sapiens, KB); 0.04 µM with A549 [1] (Homo sapiens, A549).

In the case of `COc1ccc2c(CNCCCCCCO)cc3cc4c(cc3c2c1)OCO4` [listing 1 of 2 here], the IC50 with DU-145 (du-145) stood at 0.44 µM; in experiment [2], 0.35 µM; in the experiment on ZR-75-1 (zr-75-1), 0.13 µM; in the experiment on KB (kb), 0.25 µM; in the experiment with A549 [1] (Homo sapiens, A549) it was 0.2 µM.

As for `COc1ccc2c(CN3CCN(CCO)CC3)cc3cc4c(cc3c2c1)OCO4`, the IC50 in the experiment with DU-145 (Homo sapiens, DU-145) was determined as 0.25 µM; in experiment [2] (Homo sapiens, KBVIN) it was 0.51 µM; in the experiment with ZR-75-1 (Homo sapiens, ZR-75-1), 0.23 µM; with KB (Homo sapiens, KB), 0.5 µM; in the experiment on A549 [1] (Homo sapiens, A549) it was 0.63 µM.

In turn, `COc1ccc2c(CN3CCC[C@H]3CO)cc3cc4c(cc3c2c1)OCO4` registered an IC50 in the experiment on A549 [1] (Homo sapiens, A549) of 0.7 µM.

Molecule `O=C(O)C1CCN(Cc2cc3cc4c(cc3c3cc(OCc5ccccc5)ccc23)OCO4)CC1` displayed an IC50 in the experiment with A549 [1] (Homo sapiens, A549) of 2.1 µM.

In turn, `COc1ccc2c(CN3CCCC[C@H]3C(=O)O)cc3cc4c(cc3c2c1)OCO4` showed an IC50 with A549 [1] (Homo sapiens, A549) of 0.5 µM.

In turn, `COc1ccc2c(CN3CCC[C@H]3C(=O)O)cc3cc4c(cc3c2c1)OCO4` returned an IC50 in the experiment with A549 [1] (Homo sapiens, A549) of 2.1 µM.

`O=C(O)[C@@H]1CCCCN1Cc1cc2cc3c(cc2c2cc(OCc4ccccc4)ccc12)OCO3` registered an IC50 in the experiment on A549 [1] (Homo sapiens, A549) of 3.2 µM.

Consider `COc1ccc2c(CN3CCC(CCO)CC3)cc3cc4c(cc3c2c1)OCO4` [listing 1 of 2 here], for which the IC50 in the experiment with DU-145 (du-145) was 0.15 µM; in experiment [2] it was 0.5 µM; in the experiment on ZR-75-1 (zr-75-1), 0.03 µM; in the experiment on KB (kb), 0.42 µM; in the experiment on A549 [1] (Homo sapiens, A549), 0.15 µM.

Turning to `COc1ccc2c3c(c4cc(OC)c(OC)cc4c2c1)C[C@H]1CCCN1C3` [(-)-ANTOFINE], the IC50 was 0.009 µM in the experiment with DU-145 (Homo sapiens, DU-145); 0.009 µM in experiment [2] (Homo sapiens, KBVIN); 0.008 µM in the experiment on ZR-75-1 (Homo sapiens, ZR-75-1); 0.013 µM with KB (Homo sapiens, KB); 0.008 µM in the experiment with A549 [1] (Homo sapiens, A549).

Turning to `COc1ccc2c(CNCCCCCCCCCCCO)cc3cc4c(cc3c2c1)OCO4`, in the experiment on A549 [1] (Homo sapiens, A549), inhibition was half-maximal at 2.6 µM (IC50).

Take `COc1ccc2c(CN3CCN(c4ccc(O)cc4)CC3)cc3cc4c(cc3c2c1)OCO4`: the IC50 worked out at 0.15 µM in the experiment on DU-145 (Homo sapiens, DU-145); 0.34 µM in experiment [2] (Homo sapiens, KBVIN); 0.18 µM in the experiment with ZR-75-1 (Homo sapiens, ZR-75-1); 0.13 µM in the experiment on KB (Homo sapiens, KB); 0.22 µM with A549 [1] (Homo sapiens, A549).

Turning to `COc1ccc2c(CN3CCN(CCOCCO)CC3)cc3cc4c(cc3c2c1)OCO4`, the IC50 with A549 [1] (Homo sapiens, A549) amounted to 57.1 µM.

Take `COc1cc([C@@H]2c3cc4c(cc3[C@@H](O[C@@H]3O[C@@H]5CO[C@@H](C)O[C@H]5[C@H](O)[C@H]3O)[C@H]3COC(=O)[C@H]23)OCO4)cc(OC)c1O` [ETOPOSIDE]: the IC50 in the experiment on DU-145 (Homo sapiens, DU-145) is 2.4 µM; in experiment [2] (Homo sapiens, KBVIN) it was greater than 10 µM; in the experiment with ZR-75-1 (Homo sapiens, ZR-75-1), 3.1 µM; in the experiment on KB (Homo sapiens, KB) it was 4.8 µM; in the experiment with A549 [1] (Homo sapiens, A549), 1.4 µM.

Turning to `COc1ccc2c(CN3CCC(CCO)CC3)cc3cc4c(cc3c2c1)OCO4` [listing 2 of 2 here], the IC50 in the experiment with DU-145 (Homo sapiens, DU-145) worked out at 0.1 µM; in experiment [2], 0.2 µM; in the experiment with ZR-75-1 (Homo sapiens, ZR-75-1), 0.02 µM; in the experiment with KB (kb) it was 0.2 µM; in the experiment with A549 [1] (a549), 0.09 µM.

On to `COc1ccc2c(CN3CCN(c4ccccc4Cl)CC3)cc3cc4c(cc3c2c1)OCO4`, for which the result in the experiment on A549 [1] was inactive.

As for `OCC1CCN(Cc2cc3cc4c(cc3c3cc(OCc5ccccc5)ccc23)OCO4)CC1`, in the experiment on A549 [1] (Homo sapiens, A549), it took 0.7 µM to reach half-maximal inhibition (IC50).

Regarding `COc1ccc2c(CN3CCC(CO)CC3)cc3cc4c(cc3c2c1)OCO4` [listing 1 of 3 here], the IC50 turned out to be 0.05 µM in the experiment with DU-145 (Homo sapiens, DU-145); 0.04 µM in experiment [2]; 0.04 µM in the experiment with ZR-75-1 (Homo sapiens, ZR-75-1); 0.07 µM with KB (kb); 0.07 µM with A549 [1] (a549).

Regarding `COc1ccc2c(CN3CCC(CO)CC3)cc3cc4c(cc3c2c1)OCO4` [listing 2 of 3 here], the outcome in the experiment with A549 [3] was Active.

For `CC[C@H]1CN2CCc3cc(OC)c(OC)cc3[C@@H]2C[C@@H]1C[C@H]1NCCc2cc(OC)c(OC)cc21` [EMETINE], the IC50 in the experiment on DU-145 (Homo sapiens, DU-145) is 0.06 µM; in experiment [2] (Homo sapiens, KBVIN) it was greater than 2 µM; in the experiment on ZR-75-1 (Homo sapiens, ZR-75-1) it was 0.1 µM; in the experiment on KB (Homo sapiens, KB), 0.04 µM; in the experiment on A549 [1] (Homo sapiens, A549), 0.04 µM.

Consider `COc1cccc2c1C(=O)c1c(O)c3c(c(O)c1C2=O)C[C@@](O)(C(=O)CO)C[C@@H]3O[C@H]1C[C@H](N)[C@H](O)[C@H](C)O1` [DOXORUBICIN], for which the IC50 was 0.13 µM in the experiment on DU-145 (Homo sapiens, DU-145); greater than 4 µM in experiment [2] (Homo sapiens, KBVIN); 0.04 µM in the experiment with ZR-75-1 (Homo sapiens, ZR-75-1); 0.18 µM in the experiment on KB (Homo sapiens, KB); 0.18 µM with A549 [1] (Homo sapiens, A549).

Consider `COc1ccc2c(CN3CCN(c4ccc(Cl)cc4)CC3)cc3cc4c(cc3c2c1)OCO4`, for which the IC50 in the experiment with A549 [1] (Homo sapiens, A549) worked out at 65.2 µM.

For `COc1ccc2c(CN3CCC[C@@H]3CO)cc3cc4c(cc3c2c1)OCO4`, half-maximal inhibition in the experiment on A549 [1] (Homo sapiens, A549) (IC50) was put at 1.1 µM.

`COc1ccc2c(CNCCCCCCO)cc3cc4c(cc3c2c1)OCO4` [listing 2 of 2 here]: the IC50 in the experiment with DU-145 (du-145) is 0.07 µM; in experiment [2], 0.16 µM; with ZR-75-1 (Homo sapiens, ZR-75-1) it was 0.08 µM; in the experiment with KB (Homo sapiens, KB), 0.23 µM.

The molecule `OC[C@@H]1CCCCN1Cc1cc2cc3c(cc2c2cc(OCc4ccccc4)ccc12)OCO3` registered an IC50 with A549 [1] (Homo sapiens, A549) of 1.3 µM.

Regarding `COc1ccc2c(CN3CCC(CO)CC3)cc3cc4c(cc3c2c1)OCO4` [listing 3 of 3 here], the IC50 in the experiment on DU-145 (du-145) turned out to be 0.03 µM; in experiment [2], 0.09 µM; in the experiment with ZR-75-1 (zr-75-1), 0.03 µM; with KB (kb) it was 0.24 µM; in the experiment with A549 [1] (Homo sapiens, A549), 0.08 µM.

`COc1ccc2c(CN3CCCC[C@H]3CO)cc3cc4c(cc3c2c1)OCO4` [listing 1 of 2 here]: the IC50 with DU-145 (du-145) turned out to be 0.21 µM; in experiment [2] (Homo sapiens, KBVIN) it was 0.16 µM; in the experiment on ZR-75-1 (Homo sapiens, ZR-75-1), 0.1 µM; in the experiment with KB (Homo sapiens, KB), 0.12 µM; in the experiment on A549 [1] (Homo sapiens, A549) it was 0.16 µM.

Consider `COc1ccc2c(CN3CCCC[C@H]3CO)cc3cc4c(cc3c2c1)OCO4` [listing 2 of 2 here], for which the IC50 in the experiment with DU-145 (du-145) was found to be 0.09 µM; in experiment [2], 0.09 µM; with ZR-75-1 (zr-75-1), 0.08 µM.

With `COc1ccc2c(CNCCCCCC(=O)O)cc3cc4c(cc3c2c1)OCO4`, the IC50 in the experiment with DU-145 (Homo sapiens, DU-145) worked out at 0.67 µM; in experiment [2] (Homo sapiens, KBVIN), 0.83 µM; with ZR-75-1 (Homo sapiens, ZR-75-1), 0.54 µM; with KB (Homo sapiens, KB) it was 0.33 µM; in the experiment with A549 [1] (Homo sapiens, A549), 0.8 µM.

`COc1ccc2c(CNCCCCC(=O)O)cc3cc4c(cc3c2c1)OCO4` had an IC50 in the experiment on A549 [1] (Homo sapiens, A549) of 1.3 µM.
